Reference: ChEMBL document CHEMBL1255258, “Aminoglycosides affect intracellular Salmonella enterica serovars typhimurium and virchow” (Antimicrob Agents Chemother, 2008)
Converted amounts (≈) assume the structure as drawn. The source made the active and inactive calls. The calls are words filed in the database; no cut-off is given here.

What was measured:
[1] = system: Salmonella enterica subsp. enterica serovar Virchow; assay: Reduction in light emission by Salmonella enterica serovars virchow isolate 101591 infected in mouse J774A.1 cells after 5 mins; assay type: functional, cell-based
Summary of the method: (§1)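 Salmonella carrying pChν1 infected J774 macrophages (100:1, polymyxin B wash). Cells were held in antibiotic-free RPMI for 10 min at 37°C. Homoserine lactone 500 ng ml−1 was added, and 20 min later aminoglycoside at 15, 50, 100 or 150 μg ml−1. Luminescence was read every 5 min to 40 or 60 min, as % of untreated wells. Triplicate wells, at least three experiments.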

[2] = system: Salmonella typhimurium; assay: Antibacterial activity against Salmonella enterica serovars Typhimurium ATCC 14028 assessed as log reduction in viable counts at 150 ug/ml after 1hr; assay type: functional, organism-based; conditions: Salmonella enterica subsp. enterica serovar Typhimurium
[3] = system: Salmonella typhimurium; assay: Antibacterial activity against Salmonella enterica serovars Typhimurium ATCC 14028 infected in mouse J774A.1 cells at 50 ug/ml after 1hr; assay type: functional, organism-based; conditions: Salmonella enterica subsp. enterica serovar Typhimurium
Summary of the method: (§2)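 J774 macrophages were seeded overnight at 37°C in 5% CO2, then switched to antibiotic-free RPMI. They were infected at 100:1 with Salmonella grown in RPMI to OD600 about 1. Extracellular bacteria were removed with 5 μg ml−1 polymyxin B for 10 min. Aminoglycoside was given for 1 h. Cells were lysed in 1% Triton X-100 buffer, and 1:10 serial dilutions were plated on LB agar.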

[4] = system: Salmonella typhimurium; assay: Antibacterial activity against Salmonella enterica serovars Typhimurium ATCC 14028 infected in mouse J774A.1 macrophage assessed as log reduction in viable counts at 150 ug/ml after 1hr; assay type: functional, organism-based; conditions: Salmonella enterica subsp. enterica serovar Typhimurium; summary of the method: as §2
[5] = (§3) Antibacterial activity against Salmonella enterica serovars virchow isolate 101591 at pH 5.7 by broth dilution method; assay type: functional, Salmonella enterica subsp. enterica serovar Virchow
Summary of the method: (§4)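 Broth dilution MIC. Overnight cultures were diluted 1:100 in LB broth buffered with phosphate to pH 7 or 5.7, giving a final inoculum of ~10^6 CFU ml−1. Antibiotic range was 0 to 500 μg ml−1. Absorbance at 600 nm was read after 24 h at 37°C with shaking; mean of three experiments.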

[6] = system: Salmonella typhimurium; assay: Antibacterial activity against Salmonella enterica serovars Typhimurium ATCC 14028 at pH 5.7 by broth dilution method; assay type: functional, Salmonella enterica subsp. enterica serovar Typhimurium; summary of the method: as §4
[7] = (§5) Antibacterial activity against Salmonella enterica serovars virchow isolate 101591 at pH 7.0 by broth dilution method; assay type: functional, Salmonella enterica subsp. enterica serovar Virchow; summary of the method: as §4
[8] = system: Salmonella typhimurium; assay: Antibacterial activity against Salmonella enterica serovars Typhimurium ATCC 14028 at pH 7.0 by broth dilution method; assay type: functional, Salmonella enterica subsp. enterica serovar Typhimurium
Summary of the method: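 Broth dilution MIC in LB broth buffered with phosphate to pH 7. Overnight culture was diluted 1:100 to about 10^6 CFU ml−1 final, with antibiotic at 0 to 500 μg ml−1. A600 was read after 24 h at 37°C with shaking.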

[9] = Antibacterial activity against Salmonella enterica serovars virchow isolate 101591 at pH 5.7 by bioluminescence assay; assay type: functional, Salmonella enterica subsp. enterica serovar Virchow
Summary of the method: (§6)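 Overnight cultures carrying the pChν1 lux plasmid were diluted 1:100 in LB broth with 30 μg ml−1 chloramphenicol, adjusted to pH 7 or 5.7. Final titer was ~10^6 CFU ml−1, with antibiotic at 0 to 500 μg ml−1. After 1 h at 30°C, homoserine-lactone (100 ng ml−1) was added to induce light. EC50 was the concentration halving light emission at 60 min; mean of three experiments.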

[10] = Antibacterial activity against Salmonella enterica serovars virchow isolate 101591 at pH 7.0 by bioluminescence assay; assay type: functional, Salmonella enterica subsp. enterica serovar Virchow; summary of the method: as §6
[11] = system: Salmonella typhimurium; assay: Antibacterial activity against Salmonella enterica serovars Typhimurium ATCC 14028 at pH 7.0 by bioluminescence assay; assay type: functional, organism-based, Salmonella enterica subsp. enterica serovar Typhimurium; summary of the method: as §6
[12] = system: Salmonella typhimurium; assay: Antibacterial activity against Salmonella enterica serovars Typhimurium ATCC 14028 at pH 5.7 by bioluminescence assay; assay type: functional, organism-based, Salmonella enterica subsp. enterica serovar Typhimurium; summary of the method: as §6
[13] = system: Salmonella enterica subsp. enterica serovar Virchow; assay: Antibacterial activity against Salmonella enterica serovars virchow isolate 101591 assessed as log reduction in viable counts at 150 ug/ml after 1hr; assay type: functional
[14] = system: Salmonella enterica subsp. enterica serovar Virchow; assay: Antibacterial activity against Salmonella enterica serovars virchow isolate 101591 infected in mouse J774A.1 cells at 50 ug/ml after 1hr; assay type: functional, cell-based; summary of the method: as §2
[15] = system: Salmonella enterica subsp. enterica serovar Virchow; assay: Antibacterial activity against Salmonella enterica serovars virchow isolate 101591 infected in mouse J774A.1 macrophage assessed as log reduction in viable counts at 150 ug/ml after 1hr; assay type: functional; summary of the method: as §2
[16] = system: Salmonella; assay: Antibacterial activity against Salmonella infected in mouse RAW 264.7 cells expressing Nramp1 assessed as log reduction in viable count at 100 ug/ml; assay type: functional, organism-based
[17] = system: Salmonella typhimurium; assay: Reduction in light emission by Salmonella enterica serovars Typhimurium ATCC 14028 infected in mouse Nramp deficient RAW 264.7 cells at 100 ug/ml; assay type: functional, organism-based; parameters: scale not given: the % may be the effect or the level left; conditions: Salmonella enterica subsp. enterica serovar Typhimurium
Summary of the method: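 RAW 264.7 macrophages, Nramp1+ (R37) or Nramp1-null (R21), were infected with serovar Typhimurium carrying pChν1. Homoserine lactone was 500 ng ml−1. Gentamicin 100 μg ml−1 was added 0.5 to 3 h after infection. Luminescence was read every 5 min, as a ratio to untreated control in the same cell line. Triplicate, at least three trials.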

[18] = system: Salmonella; assay: Antibacterial activity against Salmonella infected in mouse Nramp1 deficient RAW 264.7 cells assessed as log reduction in viable count at 100 ug/ml; assay type: functional, organism-based
[19] = system: Salmonella typhimurium; assay: Reduction in light emission by Salmonella enterica serovars Typhimurium ATCC 14028 infected in mouse J774A.1 cells at 50 ug/ml after 40 mins; assay type: functional, organism-based; conditions: Salmonella enterica subsp. enterica serovar Typhimurium; summary of the method: as §1
[20] = system: Salmonella typhimurium; assay: Reduction in light emission by Salmonella enterica serovars Typhimurium ATCC 14028 infected in mouse J774A.1 cells at 50 ug/ml after 30 mins; assay type: functional, organism-based; conditions: Salmonella enterica subsp. enterica serovar Typhimurium; summary of the method: as §1
[21] = system: Salmonella typhimurium; assay: Reduction in light emission by Salmonella enterica serovars Typhimurium ATCC 14028 infected in mouse J774A.1 cells at 50 ug/ml within 5 mins; assay type: functional, organism-based; conditions: Salmonella enterica subsp. enterica serovar Typhimurium; summary of the method: as §1
[22] = system: Salmonella typhimurium; assay: Reduction in light emission by Salmonella enterica serovars Typhimurium ATCC 14028 infected in mouse J774A.1 cells at 15 ug/ml after 40 mins; assay type: functional, organism-based; parameters: scale not given: the % may be the effect or the level left; conditions: Salmonella enterica subsp. enterica serovar Typhimurium; summary of the method: as §1
[23] = system: Salmonella typhimurium; assay: Reduction in light emission by Salmonella enterica serovars Typhimurium ATCC 14028 infected in mouse J774A.1 cells at 15 ug/ml after 30 mins; assay type: functional, organism-based; conditions: Salmonella enterica subsp. enterica serovar Typhimurium; summary of the method: as §1
[24] = system: Salmonella typhimurium; assay: Reduction in light emission by Salmonella enterica serovars Typhimurium ATCC 14028 at <= 30 ug/ml; assay type: functional, organism-based; conditions: Salmonella enterica subsp. enterica serovar Typhimurium
[25] = system: Salmonella enterica subsp. enterica serovar Virchow; assay: Reduction in light emission by Salmonella enterica serovars virchow isolate 101591 at < 50 ug/ml; assay type: functional
[26] = system: Salmonella typhimurium; assay: Reduction in light emission by Salmonella enterica serovars Typhimurium ATCC 14028 at > 30 ug/ml after 40 mins; assay type: functional, organism-based; conditions: Salmonella enterica subsp. enterica serovar Typhimurium
[27] = system: Salmonella enterica subsp. enterica serovar Virchow; assay: Reduction in light emission by Salmonella enterica serovars virchow isolate 101591 at >= 50 ug/ml after 40 mins; assay type: functional
[28] = system: Salmonella enterica subsp. enterica serovar Virchow; assay: Reduction in light emission by Salmonella enterica serovars virchow isolate 101591 after 5mins; assay type: functional
[29] = system: Salmonella typhimurium; assay: Reduction in light emission by Salmonella enterica serovars Typhimurium ATCC 14028 after 5 mins; assay type: functional, organism-based; conditions: Salmonella enterica subsp. enterica serovar Typhimurium
[30] = system: Salmonella enterica subsp. enterica serovar Virchow; assay: as §3; assay type: functional; summary of the method: as §4
[31] = system: Salmonella enterica subsp. enterica serovar Virchow; assay: as §5; assay type: functional; summary of the method: as §4
[32] = Salmonella enterica, ATCC 14028, read-out: EC50
[33] = Salmonella enterica subsp. enterica serovar Typhimurium

| Compound | Activity [1] | Activity [2] | Activity [3] | Activity [4] | MIC [5] | MIC [6] | MIC [7] | MIC [8] | EC50 [9] | EC50 [10] | EC50 [11, 32] | EC50 [12, 32] | Activity [13] | Activity [14] | Activity [15] | other results |
| --- | --- | --- | --- | --- | --- | --- | --- | --- | --- | --- | --- | --- | --- | --- | --- | --- |
| NC[C@H]1O[C@H](O[C@H]2[C@H](O)[C@@H](O[C@H]3O[C@H](CO)[C@@H](O)[C@H](N)[C@H]3O)[C@H](N)C[C@@H]2N)[C@H](O)[C@@H](O)[C@@H]1O [KANAMYCIN] | Active | Active | inactive | Active | 250 µg/mL (≈ 516 µM) | 250 µg/mL (≈ 516 µM) | 16 µg/mL (≈ 33 µM) | 8 µg/mL (≈ 16.5 µM) | 130 µg/mL (≈ 268 µM) | 6.5 µg/mL (≈ 13.4 µM) | 3.5 µg/mL (≈ 7.22 µM) | 29 µg/mL (≈ 59.9 µM) | Active | Active | Active | – |
| NC[C@H]1O[C@H](O[C@H]2[C@H](O)[C@@H](O[C@H]3O[C@H](CO)[C@@H](O)[C@H](N)[C@H]3O)[C@H](N)C[C@@H]2N)[C@H](N)C[C@@H]1O [TOBRAMYCIN] | Active | Active | inactive | Active | 250 µg/mL (≈ 535 µM) | 125 µg/mL (≈ 267 µM) | 8 µg/mL (≈ 17.1 µM) | 4 µg/mL (≈ 8.56 µM) | 75 µg/mL (≈ 160 µM) | 2.5 µg/mL (≈ 5.35 µM) | 1 µg/mL (≈ 2.14 µM) | 19 µg/mL (≈ 40.6 µM) | Active | Active | Active | – |
| GENTAMICIN [listing 1 of 2 here] | – | – | – | – | – | – | – | – | 85 µg/mL | 2 µg/mL | – | – | – | – | – | EC50 [11]: 1 µg/mL; EC50 [12]: 34 µg/mL |
| GENTAMICIN [listing 2 of 2 here] | – | Active | inactive | Active | – | – | – | – | – | – | – | – | Active | Active | Active | FC [16]: 0.4; Activity [17]: 80%; FC [18]: 1.6; Activity [19]: Active; Activity [20]: Active; Activity [21]: Active; Activity [22]: 20%; Activity [23]: Active; Activity [24]: inactive; Activity [25]: inactive; Activity [26]: Active; Activity [27]: Active; Activity [28]: Active; Activity [29]: Active; MIC [30]: 125 µg/mL; MIC [6, 33]: 125 µg/mL; MIC [31]: 8 µg/mL; MIC [8, 33]: 4 µg/mL |
